From ChEMBL document CHEMBL1125242, “Synthesis and anticonvulsant activity of 1-acyl-2-pyrrolidinone derivatives” (J Med Chem, 1991)

Tests used:
Mus musculus [1] = species on record: Mus musculus; assay: Latency to the protection against lethality by picrotoxin was measured and evaluated as a percent of the control in mice.; assay type: functional; design: concentration or dose not given beside the values
Method in brief: (§1)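 Male ddY mice (20–30 g) were given compound i.p. at 200 mg/kg as a suspension in pH 7.4 isotonic phosphate buffer with 1% CMC-Na, 15 min before s.c. picrotoxin 5 mg/kg. Dosing volume was 0.1 mL/10 g, and controls received vehicle. Latency to generalized clonic seizure and survival time were each expressed as % of control.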

Mus musculus [2] = species on record: Mus musculus; assay: Survival ratio was calculated for determination of dose dependency.; assay type: functional
Method in brief: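 In male ddY mice (20–30 g), compound was given i.p. at varied doses as a suspension in pH 7.4 isotonic phosphate buffer with 1% CMC-Na, 15 min before s.c. picrotoxin 5 mg/kg. Dosing volume was 0.1 mL/10 g. Over 2 h of observation, the fraction of mice surviving was recorded at each dose to define dose dependency.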

Mus musculus [3] = species on record: Mus musculus; assay: Latency to the onset of generalized clonic epileptic seizures by picrotoxin was measured and evaluated as a percent of the control in mice.; assay type: functional; design: concentration or dose not given beside the values; method in brief: as §1
Mus musculus [4] = assay: Sleeping time in mice after administration in mice induced by sodium pentobarbital; assay type: functional
Method in brief: (§2)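 Male ddY mice (20–30 g) are dosed i.p. at 50 mg/kg as a suspension in pH 7.4 isotonic phosphate buffer with 1% CMC-Na (0.1 mL/10 g), 30 min before i.p. sodium pentobarbital (45 mg/kg). Loss of righting reflex and sleeping time are recorded per mouse. Mean ± SEM; Student's t test versus control.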

Mus musculus [5] = assay: Onset for sleeping time after administration in mice induced by sodium pentobarbital; assay type: functional; method in brief: as §2
[6] = Apparent partition coefficient between 1-octanol and pH 5.0 phosphate buffer (0.1 M) at 37 degrees Centigrade.; assay type: physicochemical; details: 1-octanol/phosphate buffer, read-out: LogD5.0
Method in brief: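 Final drug concentration 2 mM. The value is reported as the log of the apparent partition coefficient.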

Mus musculus [7] = species on record: Mus musculus; assay: Degradation rate constant in biological media of mouse brain homogenates.; assay type: ADME, organism-based
Method in brief: (§3)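 Tissues come from male ddY mice (20–30 g) and male Wistar rats (200–250 g). Liver and brain are homogenized at 0–5 °C to 40% in pH 7.4 isotonic phosphate buffer and spun at 2500g for 15 min; the supernatant is used. Plasma is also used. A 0.1 M acetonitrile stock gives 1 mM final. Incubation at 37 ± 0.2 °C; apparent rate constant in h⁻¹.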

[8] = Degradation rate constant in the buffer solution(pH 7.4) was studied as a measure of the stability of the compound.; assay type: physicochemical
Method in brief: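 A 0.1 M acetonitrile stock is added to preheated pH 7.4 phosphate buffer (0.1 M total, ionic strength 0.3 with NaCl) to 1 mM at 37 ± 0.2 °C. Aliquots are sampled over time. Pseudo-first-order fit gives the apparent rate constant in h⁻¹.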

Rattus norvegicus [9] = species on record: Rattus norvegicus; assay: Degradation rate constant in biological media of rat brain homogenates.; assay type: ADME, organism-based; method in brief: as §3
Mus musculus [10] = species on record: Mus musculus; assay: Degradation rate constant in biological media of mouse liver homogenates.; assay type: ADME, organism-based; method in brief: as §3
Rattus norvegicus [11] = species on record: Rattus norvegicus; assay: Degradation rate constant in biological media of rat plasma homogenates.; assay type: ADME, organism-based; method in brief: as §3
Rattus norvegicus [12] = species on record: Rattus norvegicus; assay: Degradation rate constant in biological media of rat liver homogenates.; assay type: ADME, organism-based; method in brief: as §3
Mus musculus [13] = species on record: Mus musculus; assay: Compounds were evaluated for the effect on electroconvulsive-shock-induced disruption (ECS) of the memory of passive avoidance response (antiamnesic activity) in mice and expressed as learning time.; assay type: functional
Method in brief: (§4)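 Male ddY mice (20–25 g) are dosed i.p. at 200 mg/kg as a suspension in pH 7.4 isotonic phosphate buffer with 1% CMC-Na (0.1 mL/10 g), 60 min before training. A two-compartment step-through box is used: lighted compartment, darkened compartment with grid floor, 30 V foot shock. Memory is disrupted by electroconvulsive shock. Mean ± SEM; Student's t test versus the ECS group.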

Mus musculus [14] = species on record: Mus musculus; assay: Compounds were evaluated for the effect on electroconvulsive-shock-induced disruption (ECS) of the memory of passive avoidance response (antiamnesic activity) in mice and expressed as latency.; assay type: functional; method in brief: as §4
[15] = Solubility in pH 5.0 phosphate buffer (0.1 M) at 37 degrees Centigrade; Miscible; assay type: physicochemical
Mus musculus [16] = species on record: Mus musculus; assay: Compounds were evaluated for the effect on electroconvulsive-shock-induced disruption (ECS) of the memory of passive avoidance response (anti-amnesic activity) in mice and expressed as latency.; assay type: functional; method in brief: as §4

Compound	Survival time (Mus musculus [1])	Survival ratio (Mus musculus [2])	Latency to clonic seizure onset (% of control) (Mus musculus [3])	Sleeping time (Mus musculus [4])	Onset for sleep, min (Mus musculus [5])	logD [6]	Onset for sleep (Mus musculus [5])	Degradation rate constant (Mus musculus [7])	Degradation rate constant [8]	Degradation rate constant (Rattus norvegicus [9])	Degradation rate constant (Mus musculus [10])	Degradation rate constant (Rattus norvegicus [11])	Degradation rate constant (Rattus norvegicus [12])	Learning time (Mus musculus [13])	Latency (Mus musculus [14])	Saq [15]	Latency (Mus musculus [16])
CC(C)(C)C(=O)N1CCCC1=O	120%	0	101%														
O=C1CCCN1C(=O)Cc1ccccc1	281%	33	106%														
O=C1CCCN1C(=O)c1ccccc1	93%	0	114%														
CCCC(CCC)C(=O)O [VALPROIC ACID]	472%	63	171%	36.4 min	10												
O=C(O)CCC(=O)N1CCCC1=O	93%	0	113%														
NCCCC(=O)O [GAMMA-AMINOBUTYRIC ACID]	112%		115%	25.7 min		-3.33	10.1 min										
CCCCC(=O)N1CCCC1=O	107%	0	78%														
CCCC(=O)N1CCCC1=O	142%	0	92%	92 min		1.18	7.2 min	0.016 h⁻¹	0.006 h⁻¹	0.016 h⁻¹	1.35 h⁻¹	0.054 h⁻¹	3.11 h⁻¹				
CCCCCCCCCCCC(=O)NCCCC(=O)O	388%	60	493%														
CC(=O)N1CCCC1=O	144%	0	97%	38.2 min		-0.05	6.9 min	0.01 h⁻¹	0.015 h⁻¹	0.014 h⁻¹	0.221 h⁻¹	0.028 h⁻¹	0.097 h⁻¹	15.3 s	101.7 s	Miscible	
O=C1CCCN1 [2-PYRROLIDONE]	102%	0	107%	24.8 min			10.2 min	0.002 h⁻¹	< 0.0001 h⁻¹	0.016 h⁻¹	0.034 h⁻¹	0.018 h⁻¹	0.03 h⁻¹			Miscible	
CCC(=O)N1CCCC1=O	112%	0	104%														
CCC1(C)CC(=O)NC1=O (stereo unspecified) [ETHOSUXIMIDE]	577%	100	792%														
CCCCCCCCCC(=O)N1CCCC1=O	364%	50	302%			4.33		0.326 h⁻¹	0.008 h⁻¹	0.381 h⁻¹	2.53 h⁻¹	0.025 h⁻¹	2.87 h⁻¹				
CCCCCCCCCCCC(=O)N1CCCC1=O	494%	80	129%	47.4 min		5.05	9.6 min	0.155 h⁻¹	0.007 h⁻¹	0.233 h⁻¹	0.789 h⁻¹	0.016 h⁻¹	1.23 h⁻¹	19.4 s	278.8 s		
CCCCCCC(=O)N1CCCC1=O	116%	0	124%	61.8 min		3.04	7.9 min	0.086 h⁻¹	0.012 h⁻¹	0.075 h⁻¹	11.9 h⁻¹	0.056 h⁻¹	14.6 h⁻¹	20.4 s			240.6 s
